A short description of data set [1]: melting temperature; fluorescence melt of hairpins on a sequencing array, two-state fit, raised by 9.35 °C to match UV melts. The following applies: sodium 0.088 M. In a few lines: (§1)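 To match UV melts, fitted temperatures were raised by 9.35 °C. These fits were bootstrapped two-state models that gave melting temperature and folding enthalpy, combined by inverse variance over four replicates. The input was normalised Cy3 fluorescence of library hairpins with annealed Cy3 and quencher oligos on a sequenced MiSeq flow cell, imaged in 50 mM Na-HEPES pH 8.0, 25 mM NaCl in 2.5 °C steps up to 60 °C.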

The nature of data set [2]: folding enthalpy; higher = less favourable; fluorescence melt of hairpins on a sequencing array, two-state fit. The following applies: sodium 0.088 M. In a few lines:
as §1

As for GTCCCCGAAAGGGGGGAC ((((((....)))..))), in data set [1], the Tm is 60.5 °C. Besides, the folding enthalpy in data set [2] was -11.7 kcal/mol.

As to GTCCCCGGAAACAGGGAC (((((.(....).))))), the Tm in data set [1] was found to be 48.6 °C. The folding enthalpy in data set [2] was -39.9 kcal/mol.

GTCCCCGGAAACGGGAAC ((.((((....)))).)): in data set [1], the Tm amounted to 46.4 °C. Further, the folding enthalpy in data set [2] is -15.1 kcal/mol.

On to GTCCCCGGAAACGGGGGC (.(((((....))))).), for which the Tm in data set [1] came to 68 °C. In data set [2], the folding enthalpy is -19.5 kcal/mol.

With GTCCCGCGAAAGCGAGAC (((.(((....))).))), the Tm in data set [1] turned out to be 55.7 °C. In data set [2], the folding enthalpy was -32.5 kcal/mol.

As to GTCCCGCGAAAGCGTGAC (((.(((....))).))), the Tm in data set [1] stood at 52.9 °C. Further, the folding enthalpy in data set [2] is -23.9 kcal/mol.

For GTCCCGGGAAACCGGGGC (.(((((....))))).), the Tm in data set [1] is 64.3 °C. Moreover, the folding enthalpy in data set [2] is -19 kcal/mol.

As for GTCCCTGAAAAGGGAC ((((((....)))))), the Tm in data set [1] stood at 67.7 °C. Besides, the folding enthalpy in data set [2] was -34.6 kcal/mol.

Turning to GTCCCTGGAAACAGGAAC ((.((((....)))).)), the Tm in data set [1] was determined as 36.1 °C. Besides, the folding enthalpy in data set [2] was -21.6 kcal/mol.

Consider GTCCCTGGAAACAGGGGC (.(((((....))))).), for which the Tm in data set [1] stood at 57.4 °C. The folding enthalpy in data set [2] is -27.5 kcal/mol.

Regarding GTCCGAGGAAACCCGGAC (((((.(....).))))), the Tm in data set [1] stood at 53.2 °C. Moreover, the folding enthalpy in data set [2] was -40.5 kcal/mol.

Regarding GTCCGCCGAAAGGCTGAC (((.(((....))).))), the Tm in data set [1] came out at 57.3 °C. In data set [2], the folding enthalpy is -21.9 kcal/mol.

Regarding GTCCGCGAAAGCGCCGAC ((((((....)))..))), in data set [1], the Tm was determined as 36.9 °C. Moreover, the folding enthalpy in data set [2] was -11.1 kcal/mol.

GTCCGCGAAAGCGTTGAC ((((((....)))..))): the Tm in data set [1] is 36.8 °C. Moreover, the folding enthalpy in data set [2] is -14.4 kcal/mol.

On to GTCCGCGGAAACACGGAC (((((.(....).))))), for which the Tm in data set [1] was determined as 54.2 °C. Further, in data set [2], the folding enthalpy was -42 kcal/mol.

With GTCCGCGGAAACGCAGAC (((.(((....))).))), the Tm in data set [1] stood at 49.9 °C. In data set [2], the folding enthalpy was -21.5 kcal/mol.

Consider GTCCGGCCGAAAGGCGAC (((..(((....)))))), for which the Tm in data set [1] is 41.7 °C. For the same sequence, the folding enthalpy in data set [2] is -12.8 kcal/mol.

As for GTCCGGCGAAAGCCAGAC (((.(((....))).))), the Tm in data set [1] was 50.7 °C. Further, in data set [2], the folding enthalpy is -27.5 kcal/mol.

Regarding GTCCGGGCGAAAGCCGAC (((..(((....)))))), the Tm in data set [1] was 44.3 °C. Moreover, the folding enthalpy in data set [2] is -11.1 kcal/mol.

GTCCGGGGAAACCCAGAC (((.(((....))).))): in data set [1], the Tm was 42.8 °C. In addition, the folding enthalpy in data set [2] was -29.6 kcal/mol.

On to GTCCGGTCGAAAGACGAC (((..(((....)))))), for which the Tm in data set [1] is 38.5 °C. Further, the folding enthalpy in data set [2] is -12.6 kcal/mol.

On to GTCCGTGGAAACACGAAC ((.((((....)))).)), for which the Tm in data set [1] worked out at 39.7 °C. Further, in data set [2], the folding enthalpy was -21 kcal/mol.

For GTCCTACGAAAGTACGAC (((.(((....))).))), in data set [1], the Tm came to 35.2 °C. Further, the folding enthalpy in data set [2] is -24.9 kcal/mol.

Consider GTCCTAGGAAACTGGGAC ((((.((....)).)))), for which the Tm in data set [1] worked out at 49.4 °C. Besides, in data set [2], the folding enthalpy was -37.8 kcal/mol.

Turning to GTCCTATCGAAAGATGAC (((..(((....)))))), the Tm in data set [1] is 23.4 °C. The folding enthalpy in data set [2] is -8.25 kcal/mol.

Turning to GTCCTCGAAAGAGAAGAC ((((((....)))..))), in data set [1], the Tm stood at 32.2 °C. The folding enthalpy in data set [2] was -19.8 kcal/mol.

In the case of GTCCTCGAAAGAGCTGAC ((((((....)))..))), in data set [1], the Tm turned out to be 29.5 °C. Moreover, the folding enthalpy in data set [2] was -12.4 kcal/mol.

Regarding GTCCTCGAAAGAGGAGAC ((((((....)))..))), the Tm in data set [1] came to 47.8 °C. In addition, in data set [2], the folding enthalpy is -10.2 kcal/mol.

For GTCCTCGAAAGAGTGAC ((((((....))).))), the Tm in data set [1] came to 46.3 °C. Besides, the folding enthalpy in data set [2] is -25.7 kcal/mol.

With GTCCTCGAAAGAGTTGAC ((((((....)))..))), the Tm in data set [1] worked out at 31.2 °C. Moreover, the folding enthalpy in data set [2] was -10.7 kcal/mol.

Take GTCCTGCGAAAGCAAGAC (((.(((....))).))): the Tm in data set [1] is 48.1 °C. For the same sequence, the folding enthalpy in data set [2] was -23.3 kcal/mol.

Regarding GTCGAACGAAAGTTAGAC (((.(((....))).))), in data set [1], the Tm stood at 52.6 °C. Besides, the folding enthalpy in data set [2] is -33.1 kcal/mol.

Take GTCGAACGAAAGTTGGAC (((.(((....))).))): the Tm in data set [1] came out at 50.6 °C. Besides, in data set [2], the folding enthalpy was -46.4 kcal/mol.

Consider GTCGAAGGAAACTTCAAC ((.((((....)))).)), for which, in data set [1], the Tm is 26.9 °C. In data set [2], the folding enthalpy was -12.4 kcal/mol.

As for GTCGAAGGAAACTTTGAC (((.(((....))).))), in data set [1], the Tm turned out to be 44.5 °C. Also, the folding enthalpy in data set [2] was -31.1 kcal/mol.

GTCGACGAAAGTCGAGAC ((((((....)))..))): in data set [1], the Tm was 51.9 °C. For the same sequence, in data set [2], the folding enthalpy was -9.56 kcal/mol.

Consider GTCGACGAAAGTCGCGAC ((((((....)))..))), for which the Tm in data set [1] stood at 57.4 °C. For the same sequence, the folding enthalpy in data set [2] was -12.6 kcal/mol.

Values taken from the array DNA melting data of Ke et al. (doi:10.1101/2024.01.08.574731).
